# The list is not random: actives were taken first. Their share in the collection is about 2%.
# MBD2 inh: inhibitors of MBD2 binding to methylated DNA, primary screen, biochemical, TR-FRET, DNA-binding domain, human. inhibition, % at 4.4 µM. MBD2 binding to methylated oligonucleotide. actives 0.31% (n = 370,000); in the data active = inhibition above about 13%
# ARFGAP1 inh: inhibitors of rat ARFGAP1 GAP activity, primary screen, biochemical, fluorescence polarization, GDP tracer. AID 651572, 2012. inhibition, % at 16.5 µM. Arfgap1-stimulated ARF1 GTP hydrolysis, GDP FP detection. ADP-ribosylation factor GTPase-activating protein 1 (Rattus norvegicus), Q62848. actives 0.26% (n = 360,000);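 active = inhibition above a per-plate limit, mean inhibition of low control wells plus 3 SD, cut at about 25% in these data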;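 note: 0% = DMSO wells with enzyme and 100% = wells lacking Arfgap1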
#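 Material: truncated rat Arfgap1 GAP domain; Incubation: compound-enzyme preincubation 20 min, reaction 120 min, detection 60 min, 25 °C; Read-out: percent inhibition of Arfgap1-stimulated GTP hydrolysis; Technique: FP, GDP Alexa 633 tracer displaced from anti-GDP antibody, 620/688 nm; Controls: No-Arfgap1 wells (100%) versus DMSO full-reaction wells (0%); Replication: single well per compound.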
# LEDGF integ inh: blockers of LEDGF/p75-dependent integrase strand transfer – biochemical, TR-FRET, high throughput, primary screen | actives 0.64% (n = 370,000) | inhibition, % at 3.7 µM | TR-FRET IN-LEDGF/p75 DNA integration, Eu/Cy5 | HIV-1 integrase (with human LEDGF/p75) | AID 743269, 2014;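 active = inhibition above the screen-wide mean plus 3 SD, cut at about 13% in these data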;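 note: signal is the Cy5 over europium emission ratio at 671 and 618 nm; 0% = plate median of compound wells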
# UHRF1 MBD2 ctr: UHRF1 methylated DNA binding inhibitors, primary screen, counter-screen for MBD2 inhibitor project, biochemical, TR-FRET, human UHRF1, single concentration; E3 ubiquitin-protein ligase UHRF1 (Homo sapiens), Q96T88; UHRF1 binding to methylated oligo; inhibition, % at 4.4 µM; actives 0.75% (n = 370,000); AID 687016, 2013; in the data active = inhibition above about 21%;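 note: UHRF1 SRA domain binding a hemimethylated CpG hairpin DNA probe; 0% = median of test compound wells and 100% = reference inhibitor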
# Target sequence (Q96T88 whole entry, looked up, the tested form may be a part): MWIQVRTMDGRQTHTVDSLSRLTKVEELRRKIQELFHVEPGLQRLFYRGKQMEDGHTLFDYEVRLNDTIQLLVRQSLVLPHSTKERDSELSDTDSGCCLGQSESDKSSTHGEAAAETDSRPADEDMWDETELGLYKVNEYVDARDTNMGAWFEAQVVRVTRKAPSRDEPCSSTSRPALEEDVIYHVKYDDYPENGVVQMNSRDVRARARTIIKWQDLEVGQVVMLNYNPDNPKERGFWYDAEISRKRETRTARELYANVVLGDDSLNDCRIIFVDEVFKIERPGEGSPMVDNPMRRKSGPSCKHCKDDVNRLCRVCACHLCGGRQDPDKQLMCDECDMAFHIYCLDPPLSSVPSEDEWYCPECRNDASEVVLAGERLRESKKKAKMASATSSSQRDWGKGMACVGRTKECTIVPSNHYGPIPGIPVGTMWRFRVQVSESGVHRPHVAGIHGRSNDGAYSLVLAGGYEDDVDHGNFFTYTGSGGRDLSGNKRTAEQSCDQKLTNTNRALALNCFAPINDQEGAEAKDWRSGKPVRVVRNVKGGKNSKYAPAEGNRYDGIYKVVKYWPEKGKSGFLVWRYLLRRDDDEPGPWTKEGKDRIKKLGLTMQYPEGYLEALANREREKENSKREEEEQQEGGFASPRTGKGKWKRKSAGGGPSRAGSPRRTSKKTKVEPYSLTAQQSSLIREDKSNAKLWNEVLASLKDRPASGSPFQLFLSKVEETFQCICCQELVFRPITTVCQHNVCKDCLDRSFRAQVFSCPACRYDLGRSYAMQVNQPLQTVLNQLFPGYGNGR
# TDP2 absorb: human TDP2 enzyme inhibitors, primary screen, biochemical, epi absorbance, recombinant enzyme; Tyrosyl-DNA phosphodiesterase 2 (Homo sapiens), O95551; T5PNP hydrolysis, p-nitrophenol absorbance 415 nm; inhibition, % at 12.8 µM; actives 0.34% (n = 370,000); AID 720702, 2013;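 active = inhibition above the mean of all tested compounds plus 3 SD, set per campaign, cut at about 25% in these data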;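 note: 0% = DMSO with enzyme and 100% = buffer with substrate but no TDP2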
#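 System: recombinant human TDP2 / Amount: 120 nM TDP2 per well / Also added: 5 mM T5PNP chromogenic substrate / Doses: 12.8 µM single point, 1% DMSO / Incubation: 2 h at 37 °C / Detection: p-Nitrophenol epi absorbance / Evaluation: % inhibition relative to enzyme-containing and enzyme-free wells / Repeats: singlicate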
# ASAP1 inh: inhibitors of human ASAP1 ArfGAP activity, primary screen, biochemical, fluorescence polarization. actives 0.19% (n = 360,000). ASAP1-stimulated ARF1 GTP hydrolysis, GDP FP detection. AID 624377, 2012. Arf-GAP with SH3 domain, ANK repeat and PH domain-containing protein 1 (Homo sapiens), …. inhibition, % at 16.5 µM; in the data active = inhibition above about 25%;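 note: 0% = vehicle with enzyme and substrate and 100% = no enzyme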
# ARFGAP1 inh conf: ARFGAP1 inhibitor hit confirmation, biochemical, fluorescence polarization, triplicate. shares compounds with ARFGAP1 inh. ARFGAP1-stimulated ARF1 GTP hydrolysis, GDP tracer FP. inhibition, % at 16.5 µM. actives 30% (n = 890);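 active = average inhibition over triplicates above the hit cutoff set in the earlier primary screen, cut at about 25% in these data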;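 note: 0% = Arfgap1 plus ARF1-GTP with DMSO and 100% = wells lacking Arfgap1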
# UHRF1 ctr MBD2: UHRF1 methylated DNA binding inhibitors, counter-screen for MBD2 inhibitor project, biochemical, TR-FRET, human UHRF1; inhibition, % at 4.4 µM; UHRF1 binding to methylated oligonucleotide; actives 25% (n = 1,000); AID 720530, 2013; shares compounds with MBD2 inh; in the data active = inhibition above about 21%;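 note: UHRF1 SRA domain binding a labeled hemimethylated CpG hairpin DNA; 0% = vehicle only and 100% = reference inhibitor with vehicle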
# MBD2 confirm: inhibitors of MBD2 binding to methylated DNA, confirmation, biochemical, TR-FRET, DNA-binding domain, human; shares compounds with MBD2 inh; TR-FRET MBD2-DBD binding to methylated oligonucleotide; inhibition, % at 4.4 µM; actives 26% (n = 1,000)
# TDP2 confirm: human TDP2 enzyme inhibitors, retest, confirmation, biochemical, epi absorbance, recombinant enzyme; shares compounds with TDP2 absorb; absorbance read-out; actives 22% (n = 1,100); inhibition, % at 12.8 µM; in the data active = inhibition above about 25%;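 note: 0% = vehicle with enzyme and 100% = no enzyme buffer only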
# IN multimer act: HIV-1 IN multimer formation enhancers, counter-screen for LEDGF/p75 integration inhibitor project, biochemical, TR-FRET. actives 17% (n = 2,000). activation, % at 7.7 µM. AID 1053131, 2014. shares compounds with LEDGF integ inh. TR-FRET HIV-1 integrase multimerization; in the data active = activation above about 8.9%
# TR-FRET interf: TR-FRET optical interference artefacts, confirmation, artefact control for LEDGF/p75-dependent integration inhibitor project, biochemical, HIV-1 IN multimerization; 2,000 tested, under 10 active; shares compounds with LEDGF integ inh; inhibition, % at 7.7 µM; TR-FRET optical interference counterscreen;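 active = inhibition above the mean over all tested compounds plus 3 SD, which no compound reached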;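 note: 0% = integrase with antibodies and DMSO and 100% = antibodies without integrase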
# IN-LEDGF confirm: inhibitors of HIV-1 IN-LEDGF/p75 DNA integration, confirmation, biochemical, TR-FRET | AID 1053136, 2014 | shares compounds with LEDGF integ inh | inhibition, % at 3.7 µM | actives 36% (n = 2,000) | TR-FRET LEDGF/p75-dependent HIV-1 integration
# Starred values were filed as active, the others as inactive; . = no result given. Cut-off read from the data, not from the text of the source, unless noted: active = inhibition above about 14%; inactive = the rest.
SMILES,MBD2 inh,ARFGAP1 inh,LEDGF integ inh,UHRF1 MBD2 ctr,TDP2 absorb,ASAP1 inh,ARFGAP1 inh conf,others
O=C(CCNS(=O)(=O)c1ccc(Cl)cc1)N1CCN(c2ncccn2)CC1,1,-4,0,2,3,-1,.,
Cn1c(=O)oc2cc(S(=O)(=O)N3CCN(c4cccc(C(F)(F)F)c4)CC3)ccc21,-4,.,0,0,6,.,.,
CCN(CC)S(=O)(=O)c1ccc(S(=O)(=O)NCc2cccs2)cc1,0,7,-1,-1,-2,-10,.,
COCCC1CCCCN1C(=O)c1cc(COc2cccc(C(C)=O)c2)on1 (centres undefined),4,25*,0,6,-10,8,-11,
O=C(COC(=O)c1ccc([N+](=O)[O-])cc1)NC12CC3CC(CC(C3)C1)C2,-7,26*,2,-1,1,-8,-5,
Cc1cc(C)c(-c2cc(NC(=O)COC(=O)c3ccc(C#N)cc3)n(-c3ccccc3)n2)cc1C,-4,0,-3,15,-2,9,.,
CCOc1ccc(NC(=S)Nc2ccc3nsnc3c2)cc1,-9,26*,40*,10,72*,22,7,TDP2 confirm=74*;IN multimer act=8;TR-FRET interf=-30;IN-LEDGF confirm=74*
O=C(NCc1ccccc1Cl)c1ccc(NC2=NC3CS(=O)(=O)CC3S2)cc1 (centres undefined),4,27*,0,-2,6,9,0,
Clc1cccc(CSc2ncnc3sc4c(c23)CCCC4)c1,-3,.,-3,0,0,.,.,
CC1CN(S(=O)(=O)c2cccc(C(=O)OCc3cc(=O)oc4cc(O)ccc34)c2)CC(C)O1 (centres undefined),0,2,0,3,11,-2,.,
CC(C(=O)N1CCCCC1)N(C)CC(=O)Nc1ccc(F)c(F)c1F (centres undefined),-3,26*,0,0,2,0,5,
COc1ccc(-n2c(SCCNCCO)nc3sc4c(c3c2=O)CCCC4)cc1,-5,32*,1,0,-5,9,22,
Cc1ccc(NC(=O)CSc2nnc(CNC(=O)C34CC5CC(CC(C5)C3)C4)n2-c2ccc(F)cc2)cc1,-5,29*,-2,-2,11,-2,4,
COc1ccc(NC2=C(NCCO)C(=O)c3ccccc3C2=O)cc1,-4,28*,7,11,36*,-2,-3,TDP2 confirm=34*
O=c1c2ccccc2sc2ccc(NCCCN3CCOCC3)cc12,-1,1,-1,0,5,15,.,
O=C(c1cc2ccccc2o1)N1CCN(Cc2nc3ccccc3s2)CC1,0,26*,-3,2,7,11,-2,
O=C(Nc1ccccc1C(F)(F)F)OCCCN1CCC2(CCC(c3ccccc3)CC2)C1=O (centres undefined),6,.,0,-1,-7,.,.,
O=C(NC1(O)C(=O)c2ccccc2C1=O)c1c(Cl)cccc1Cl,-4,26*,-3,3,71*,21,10,TDP2 confirm=79*
C#CCCCN([C@@H](CC(C)C)C(=O)OC)S(=O)(=O)c1ccccc1Br,-1,.,-3,-1,-3,.,.,
COC(=O)C1=C(C)N(Cc2ccccc2C(F)(F)F)C(=NCc2ccccc2)NC1c1ccc(C(F)(F)F)cc1 (centres undefined),-1,25*,6,-4,-11,3,11,
C=CCN(CC=C)C(=S)Nc1ccc2nsnc2c1,-3,32*,58*,12,72*,22,3,TDP2 confirm=59*;IN multimer act=0;TR-FRET interf=1;IN-LEDGF confirm=-3
CC(C)CN(CC(C)C)C(=O)c1cn(C(C)c2ccccc2)nn1 (centres undefined),-5,.,5,1,3,.,.,
Cc1c(O)ccc2c(O)c(NC(=O)c3ccc4c(c3)CCC(C)(C)O4)c(=O)oc12,5,40*,0,-1,8,2,1,
O=C(NN1C(=O)/C(=C/C=C/c2ccccc2)SC1=S)c1ccncc1,-5,5,1,-12,-13,3,.,
COc1ccccc1CNC(=O)C1CCN(S(=O)(=O)c2ccc3c(c2)CC(C)N3C(C)=O)CC1 (centres undefined),-6,1,0,0,14,0,.,
O=c1cc(Nc2ccc3c(c2)OCCO3)[nH]c(=O)n1Cc1ccc(F)cc1,0,27*,0,0,9,-4,-2,
O=C(Nc1ccc(-c2nc3ccccc3[nH]2)cc1)c1ccc2c(c1)OCO2,14*,26*,-38,6,-21,21,32*,UHRF1 ctr MBD2=9;MBD2 confirm=10

# High-throughput results from PubChem BioAssay.
